Assay results reported in ChEMBL document CHEMBL3875165, “Novel broad-spectrum and long-acting parenteral cephalosporins having an acyl cyanamide moiety at the C-3 terminal: Synthesis and structure-activity relationships” (Eur J Med Chem, 2016).

How the values were obtained:
[1] = AUC (0 to infinity) in monkey at 20 mg/kg, iv administered as bolus dose by HPLC method; assay type: ADME, organism-based, Macaca mulatta; parameters: dose 20 mg/kg, time infinity, route intravenous; details: rhesus monkey, in vivo
Method in brief: (§1)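 Three monkeys per group received a single iv bolus of 20 mg/kg (1 mL/kg). Plasma levels were measured by HPLC. AUC0-∞, CLtot and T1/2 came from a 2-compartment fit.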

[2] = Half life in monkey at 20 mg/kg, iv administered as bolus dose by HPLC method; assay type: ADME, organism-based, Macaca mulatta; details: rhesus monkey, in vivo; method in brief: as §1
[3] = Total clearance in monkey at 20 mg/kg, iv administered as bolus dose by HPLC method; assay type: ADME, organism-based, Macaca mulatta; details: rhesus monkey, in vivo; method in brief: as §1
[4] = Protein binding in ICR mouse plasma after 30 mins by ultra-filtration method; assay type: ADME, cell-free; details: read-out: PPB (converted)
Method in brief: (§2)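 Mouse or monkey plasma was adjusted to pH 7 with CO2 and spiked with compound to a final 10 µg/ml. It was incubated 30 min at 37 °C, then ultrafiltered by centrifugation at 3200 rpm for 30 min at 25 °C. Free drug in the filtrate was measured by bioassay to give the bound fraction.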

[5] = Protein binding in cynomolgus monkey plasma after 30 mins by ultra-filtration method; assay type: ADME, cell-free, Macaca fascicularis; details: read-out: PPB (converted); method in brief: as §2
Staphylococcus aureus = test: Antibacterial activity against Staphylococcus aureus SMITH after 20 hrs by agar dilution method; assay type: functional
Method in brief: (§3)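 Agar dilution MIC on Sensitivity Disk Agar-N with 2-fold serial drug dilutions. Overnight Mueller Hinton broth cultures were diluted to about 10^6 CFU/mL, and 1 µL spots were applied. Plates were incubated 20 h at 37 °C before scoring.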

Streptococcus pneumoniae [6] = test: Antibacterial activity against penicillin-resistant Streptococcus pneumoniae SR16675 after 20 hrs by agar dilution method; assay type: functional; details: SR16675, 20 h
Method in brief: (§4)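 Agar dilution on Sensitivity Disk Agar-N. Overnight Mueller Hinton broth cultures were diluted to about 10^6 CFU/mL, and 1 µL spots were placed on agar plates holding 2-fold serial dilutions of antibiotic. Plates were incubated 20 h at 37 °C and then MICs were scored.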

Streptococcus pneumoniae [7] = test: Antibacterial activity against penicillin-resistant Streptococcus pneumoniae SR16750 after 20 hrs by agar dilution method; assay type: functional; details: SR16750, 20 h; method in brief: as §4
Haemophilus influenzae [8] = test: Antibacterial activity against beta-lactamase non-producing penicillin-resistant Haemophilus influenzae SR11435 after 20 hrs by agar dilution method; assay type: functional; details: SR11435, 20 h; method in brief: as §4
Haemophilus influenzae [9] = test: Antibacterial activity against beta-lactamase non-producing penicillin-resistant Haemophilus influenzae SR24106 after 20 hrs by agar dilution method; assay type: functional; details: SR24106, 20 h; method in brief: as §4
Moraxella catarrhalis = test: Antibacterial activity against Moraxella catarrhalis SR24290 after 20 hrs by agar dilution method; assay type: functional; details: SR24290, 20 h; method in brief: as §3
Escherichia coli = test: Antibacterial activity against Escherichia coli NIHJ JC-2 after 20 hrs by agar dilution method; assay type: functional; details: NIHJ JC-2, 20 h; method in brief: as §3
[10] = Half life in mouse at 20 mg/kg, iv administered as bolus dose by band-culture bioassay; details: in vivo
[11] = Total clearance in mouse at 20 mg/kg, iv administered as bolus dose by band-culture bioassay; details: in vivo
[12] = AUC (0 to infinity) in mouse at 20 mg/kg, iv administered as bolus dose by band-culture bioassay; details: in vivo

SMILES	AUC [1] [ng·h/mL]	half-life [2] [h]	clearance [3] [mL/min/kg]	fraction unbound at 0.5 h [4]	fraction unbound at 0.5 h [5]	MIC (Staphylococcus aureus) [µg/mL]	MIC (Streptococcus pneumoniae [6]) [µg/mL]	MIC (Streptococcus pneumoniae [7]) [µg/mL]	MIC (Haemophilus influenzae [8]) [µg/mL]	MIC (Haemophilus influenzae [9]) [µg/mL]	MIC (Moraxella catarrhalis) [µg/mL]	MIC (Escherichia coli) [µg/mL]	half-life [10] [h]	clearance [11] [mL/min/kg]	AUC(0-inf) [12] [ng·h/mL]
CCO/N=C(\C(=O)N[C@@H]1C(=O)N2C(C(=O)[O-])=C(/C=C/C[n+]3ccc(-c4c[nH]c(/C([O-])=N/C#N)c4C)cc3)CS[C@H]12)c1csc(N)n1.[Na+]	42200	5.19	0.4	0.54	0.16	0.25	0.125	0.125	0.063	0.125	4	0.125	0.86	15.2	22000
CCO/N=C(\C(=O)N[C@@H]1C(=O)N2C(C(=O)[O-])=C(/C=C/C[n+]3ccc(-c4cc(/C([O-])=N/C#N)on4)cc3)CS[C@H]12)c1csc(N)n1.[Na+]	59800	5.14	0.29	0.78	0.06	0.5	0.25	0.25	0.063	0.125	0.5	0.125	0.85	22.6	14800
CCO/N=C(\C(=O)N[C@@H]1C(=O)N2C(C(=O)[O-])=C(/C=C/C[n+]3ccc(-c4c[nH]c(/C([O-])=N/C#N)c4)cc3)CS[C@H]12)c1csc(N)n1.[Na+]	20200	4.25	0.84	0.75	0.3	0.25	0.125	0.25	0.063	0.125	8	0.125	0.93	18.9	17600
CCO/N=C(\C(=O)N[C@@H]1C(=O)N2C(C(=O)[O-])=C(/C=C/C[n+]3cccc(/C([O-])=N/C#N)c3)CS[C@H]12)c1csc(N)n1.[Na+]	9500	1.33	1.79	0.94	0.67	0.5	0.25	0.5	0.063	0.125	2	0.125	0.55	23.7	14100
CCO/N=C(\C(=O)N[C@@H]1C(=O)N2C(C(=O)[O-])=C(/C=C/C[n+]3ccc(-c4csc(/C([O-])=N/C#N)c4)cc3)CS[C@H]12)c1csc(N)n1.[Na+]	25900	4.67	0.66	0.63	0.36	0.25	0.125	0.25	0.063	0.125	2	0.125	0.75	11	30400
CCO/N=C(\C(=O)N[C@@H]1C(=O)N2C(C(=O)[O-])=C(/C=C/C[n+]3cccc4cc(/C([O-])=N/C#N)[nH]c43)CS[C@H]12)c1csc(N)n1.[Na+]	29200	4.35	0.57	0.67	0.06	0.5	0.25	0.5	0.063	0.25	0.5	0.125	0.64	15	22200
CCO/N=C(\C(=O)N[C@@H]1C(=O)N2C(C(=O)[O-])=C(/C=C/C[n+]3ccc(/C([O-])=N/C#N)cc3)CS[C@H]12)c1csc(N)n1.[Na+]	9700	1.22	1.84	0.92	0.59	0.5	0.25	0.5	0.063	0.125	1	0.25	0.72	22.9	14600
CCO/N=C(\C(=O)N[C@@H]1C(=O)N2C(C(=O)[O-])=C(/C=C/C[n+]3ccc4[nH]c(/C([O-])=N/C#N)cc4c3)CS[C@H]12)c1csc(N)n1.[Na+]	20900	3.35	0.8	0.73	0.33	0.5	0.25	0.5	0.063	0.125	4	0.25	0.63	10.9	30400
CCO/N=C(\C(=O)N[C@@H]1C(=O)N2C(C(=O)[O-])=C(/C=C/C[n+]3cccc4[nH]c(/C([O-])=N/C#N)cc43)CS[C@H]12)c1csc(N)n1.[Na+]	9800	2.03	1.74	0.64	0.4	0.5	0.25	0.5	0.031	0.125	1	0.125	0.73	14.1	23600
